Results: PMC2217063 (The Journal of General Physiology, 1997)
Several values for one entry are separate records, joined by “and”; a condition that tells them apart may be missing. Identical values can stand only once. Like-named read-outs stand apart in the source and are kept apart here.

Columns and labels:
Na,K-ATPase [1] = biological target: T1, Na,K-ATPase (Canis lupus familiaris, UniProt P50997); assay: Na,K-ATPase activity at 37°C with different anions; type: biochemical, dog; settings: 400 mM vs 40 mM
Method in brief: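 Enzyme purified from outer-medulla microsomes. […] Salts: 40 mM Na+/8 mM K+/3.5 mM Mg2+ or 400 mM Na+/80 mM K+/10 mM Mg2+. Preincubated 20 min at 37°C; started with ATP, 4 mM final.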

Na,K-ATPase [2] = biological target: T1, Na,K-ATPase; assay: K- and ADP-chases of the phosphointermediate; type: biochemical, dog; settings: for ratio of interconversion rate constants, k12/k21: twin 2-pool model
Na,K-ATPase [3] = biological target: T1, Na,K-ATPase; type: biochemical, dog
Na,K-ATPase [4] = settings: 0°C, different method; ref Klodos and Nørby, 1987; cited from earlier work
Na,K-ATPase [5] = biological target: T1, Na,K-ATPase; assay: Na-ATPase activity and rate constant of blank chase at 4, 17 and 27°C; type: biochemical, dog; settings: both Na-ATPase activity and rate constant of blank chase
Method in brief: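 Na-ATPase measured without K+ in imidazole MOPS with Na3EGTA and NaNO3 at 40 or 400 mM, started with ATP, 4 mM final. Rate constant taken from the blank chase: decay of [γ-32P]phosphoenzyme after labelling stops, with a chase lacking ADP and K+. Both run at 4, 17 and 27°C.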

[6] = 500 mM Na^+, no replacement cation, nitrate, 4°C, enzyme prep. A
[7] = 45 mM Na^+, replacement cation to a sum of 500 mM, nitrate, 4°C, prep. A
[8] = 200 mM Na^+, replacement cation to a sum of 500 mM, nitrate, 4°C, prep. B

Cl [chloride]
effect on Na,K-ATPase activity of increasing the salt concentration to 400 mM (Na,K-ATPase [1]): no effect

CC(=O)O [acetate]
effect on Na,K-ATPase activity of increasing the salt concentration to 400 mM (Na,K-ATPase [1]): no effect

[Na+] [Na^+]
effect on interconversion rate constants (Na,K-ATPase [2]; 240 mM NaNO3 vs 30 mM NaNO3 plus 210 mM TrisNO3, 4°C): not affected significantly
K(internal) = [ADP·E1P]/[ATP·E1] (Na,K-ATPase [3]; 45 mM Na^+): ~2
K int in 45 mM Na^+ relative to 200 mM Na^+ in each medium (Na,K-ATPase [3]; 45 mM vs 200 mM Na^+): 2.1–2.5 fold
K int = [ADP·E1P]/[ATP·E1] (Na,K-ATPase [3]; 200 mM Na^+): 0.5–1.4
K int = [ADP·E1P]/[ATP·E1] (Na,K-ATPase [3]; 500 mM Na^+): 0.1–0.3
K(internal) = [ADP·E1P]/[ATP·E1] (Na,K-ATPase [3]; 500 mM Na^+): ~0.2
E1P (amount of K-resistant E1P) (Na,K-ATPase [3]; [6]): 95%

Nc1ncnc2c1ncn2[C@@H]1O[C@H](COP(=O)(O)OP(=O)(O)OP(=O)(O)O)[C@@H](O)[C@H]1O [ATP, reference compound]
k(off), rate constant of dissociation of ATP from ATP·E1 (Na,K-ATPase [3]; [6]): 1.1 ± 0.10 s⁻¹ and 1.3 ± 0.20 s⁻¹
k off, rate constant of dissociation of ATP, range over all media of Table III (Na,K-ATPase [3]; 45-500 mM Na^+, 4°C, no correlation with [Na^+]): 0.7 to 1.9 s⁻¹
rate constant of dissociation of ATP (Na,K-ATPase [4]): 1.5 to 3.5 s⁻¹

CCN(CC)CC [Et3N^+, triethylamine]
E1P (amount of K-resistant E1P) (Na,K-ATPase [3]; [7]): 68%
E1P (amount of K-resistant E1P) (Na,K-ATPase [3]; [8]): 56%

[Cl-].[Na+] [NaCl]
ratio of interconversion rate constants, k12/k21 (Na,K-ATPase [2]; 160 mM NaCl, 4°C): > 5
ratio of interconversion rate constants, k12/k21 (Na,K-ATPase [2]; 600 mM NaCl, 4°C): 0.25

CNC[C@H](O)[C@@H](O)[C@H](O)[C@H](O)CO [NMG^+, N-methylglucamine]
E1P (amount of K-resistant E1P) (Na,K-ATPase [3]; 45 mM Na^+, replacement cation to a sum of 500 mM, nitrate, 4°C, prep. C): 80%
E1P (amount of K-resistant E1P) (Na,K-ATPase [3]; 200 mM Na^+, replacement cation to a sum of 500 mM, nitrate, 4°C, prep. C): 79%

O=[N+]([O-])O [nitrate]
amount of E1P in nitrate relative to acetate (Na,K-ATPase [2]; 30 mM Na^+, 250 mM Lys^+): sevenfold larger
initial amount of E1P (Na,K-ATPase [2]; 280 mM anion, 30 mM Na^+, 250 mM lysine^+, 4°C, 2-pool model): 36%

O=[N+]([O-])[O-].[Na+] [NaNO3]
effect on rate constant of dephosphorylation in a blank chase (Na,K-ATPase [2]; 4°C, concentration increased from 40 to 400 mM): inhibited dephosphorylation
activation energy (ΔH) in 400 mM relative to 40 mM NaNO3 (Na,K-ATPase [5]): 1.3 fold

N=C(N)NCCC[C@H](N)C(=O)O [Arg^+, arginine^+]
E1P (amount of K-resistant E1P) (Na,K-ATPase [3]; [7]): 97%
E1P (amount of K-resistant E1P) (Na,K-ATPase [3]; [8]): 97%
